Measured values: ChEMBL document CHEMBL2021769, “Isolation, structure elucidation, and biological evaluation of 16,23-epoxycucurbitacin constituents from Eleaocarpus chinensis” (J Nat Prod, 2012)
The source made the active and inactive calls. No cut-off for these calls is given here.

How the values were obtained:
[1] = system: HT-29; test: Cytotoxicity against human HT-29 cells after 3 days by sulforhodamine B assay; assay type: functional, cell-based; details: HT-29, 72 h
[2] = system: HT-29; test: Cytotoxicity against human HT-29 cells after 3 days by mitochondrial transmembrane potential assay; assay type: functional, cell-based; details: HT-29, 72 h
[3] = system: HT-29; test: Antitumor activity against human HT-29 cells xenografted in immunodeficient NCr nu/nu mouse assessed as inhibition of tumor growth at 0.5 to 10 mg/kg, ip dosed as four daily injections on day 3,4,5 and 6 followed by fiber retrieval on day 7 by in-vivo hollow fiber assay; assay type: functional, organism-based
In short: (§1)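 Murine hollow fiber model, ip route; fibers loaded per fiber with HT29 1 × 10⁶, MCF-7 5 × 10⁶, or MDA-MB-435 1 × 10⁶ cells. Dosing 0.5 to 10 mg/kg per day for four days in 5% EtOH/5% Tween 80 in physiologic saline; paclitaxel positive control at 2.0 mg/kg per day for four days. Proliferation inhibition assessed in each cell type.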

[4] = system: MCF7; test: Antitumor activity against human MCF7 cells xenografted in immunodeficient NCr nu/nu mouse assessed as inhibition of tumor growth at 0.5 to 10 mg/kg, ip dosed as four daily injections on day 3,4,5 and 6 followed by fiber retrieval on day 7 by in-vivo hollow fiber assay; assay type: functional, organism-based; in short: as §1
[5] = system: MDA-MB-435; test: Antitumor activity against human MDA-MB-435 cells xenografted in immunodeficient NCr nu/nu mouse assessed as inhibition of tumor growth at 0.5 to 10 mg/kg, ip dosed as four daily injections on day 3,4,5 and 6 followed by fiber retrieval on day 7 by in-vivo hollow fiber assay; assay type: functional, organism-based; in short: as §1

Structure (SMILES) | IC50 [1] | IC50 [2] | also measured
CC(C)(O)C[C@H]1C[C@](C)(O)[C@H]2[C@@H](C[C@@]3(C)[C@@H]4CC=C5[C@@H](CC[C@H](O)C5(C)C)[C@]4(C)C(=O)C[C@]23C)O1 [ELAEOCARPUCIN F] | > 10000 nM | > 20000 nM | –
C/C(C=O)=C\[C@H]1C[C@](C)(O)[C@H]2[C@@H](C[C@@]3(C)[C@@H]4CC=C5[C@@H](CC[C@H](O)C5(C)C)[C@]4(C)C(=O)C[C@]23C)O1 [ELAEOCARPUCIN E] | > 10000 nM | – | –
C=C(C)[C@H](O)[C@H]1C[C@](C)(O)[C@H]2[C@@H](C[C@@]3(C)[C@@H]4CC=C5[C@@H](CC[C@H](O)C5(C)C)[C@]4(C)C(=O)C[C@]23C)O1 [ELAEOCARPUCIN A] | > 10000 nM | > 20000 nM | –
C=C(C)[C@@H](O)[C@H]1C[C@](C)(O)[C@H]2[C@@H](C[C@@]3(C)[C@@H]4CC=C5[C@@H](CC[C@H](O)C5(C)C)[C@]4(C)C(=O)C[C@]23C)O1 [ELAEOCARPUCIN B] | > 10000 nM | > 20000 nM | –
CC(C)(O)/C=C/C(=O)[C@](C)(O)[C@H]1[C@H](O)C[C@@]2(C)[C@@H]3CC=C4[C@@H](CC(=O)[C@H](O)C4(C)C)[C@]3(C)C(=O)C[C@]12C | 39 nM | > 20000 nM | –
CC(C)(O)/C=C/C(=O)[C@](C)(O)[C@H]1[C@H](O)C[C@@]2(C)[C@@H]3CC=C4[C@@H](C[C@H](O)C(=O)C4(C)C)[C@]3(C)C(=O)C[C@]12C [CUCURBITACIN D] | 120 nM | > 20000 nM | –
CC(C)=C[C@H]1C[C@](C)(O)[C@H]2[C@@H](C[C@@]3(C)[C@@H]4CC=C5[C@@H](CC[C@H](O)C5(C)C)[C@]4(C)C(=O)C[C@]23C)O1 | > 10000 nM | > 20000 nM | –
CC(=O)O[C@H]1C(=O)[C@@]2(C)[C@H]([C@H](OC(=O)c3ccccc3)[C@]3(O)C[C@H](OC(=O)[C@H](O)[C@@H](NC(=O)c4ccccc4)c4ccccc4)C(C)=C1C3(C)C)[C@]1(OC(C)=O)CO[C@@H]1C[C@@H]2O [PACLITAXEL] | 6 nM | – | –
C/C(=C\[C@H]1C[C@](C)(O)[C@H]2[C@@H](C[C@@]3(C)[C@@H]4CC=C5[C@@H](CC[C@H](O)C5(C)C)[C@]4(C)C(=O)C[C@]23C)O1)CO [ELAEOCARPUCIN C] | 410 nM | > 20000 nM | inhibition [3]: inactive; inhibition [4]: inactive; inhibition [5]: inactive
CC(C)(O)/C=C/C(=O)[C@](C)(O)[C@H]1[C@H](O)C[C@@]2(C)[C@@H]3CC=C4[C@@H](C=C(O)C(=O)C4(C)C)[C@]3(C)C(=O)C[C@]12C [CUCURBITACIN I] | 190 nM | – | –
CC(C)=C[C@@H]1O[C@@H]2C[C@@]3(C)[C@@H]4CC=C5[C@@H](CC[C@H](O)C5(C)C)[C@]4(C)C(=O)C[C@]3(C)[C@H]2[C@@](C)(O)[C@@H]1O [ELAEOCARPUCIN G] | 2900 nM | – | –
CC(=O)OC(C)(C)/C=C/C(=O)[C@](C)(O)[C@H]1[C@H](O)C[C@@]2(C)[C@@H]3CC=C4[C@@H](C[C@H](O)[C@@H](O)C4(C)C)[C@]3(C)C(=O)C[C@]12C | 540 nM | – | –
C=C(C)C(=O)[C@H]1C[C@](C)(O)[C@H]2[C@@H](C[C@@]3(C)[C@@H]4CC=C5[C@@H](CC[C@H](O)C5(C)C)[C@]4(C)C(=O)C[C@]23C)O1 [ELAEOCARPUCIN D] | 5600 nM | – | –
CC(C)=C[C@H]1C[C@](C)(O)[C@H]2[C@@H](C[C@@]3(C)[C@@H]4C(=O)C=C5[C@@H](CC[C@H](O)C5(C)C)[C@]4(C)C(=O)C[C@]23C)O1 [ELAEOCARPUCIN H] | 2700 nM | – | –
